Assay results as given in ChEMBL document CHEMBL1144480, “Study on the substituents' effects of a series of synthetic chalcones against the yeast Candida albicans” (2007).
In brackets after ≈: the same amount, converted by molar mass. Activity calls are given as the source filed them. The calls are words filed in the database; no cut-off is given here.

Columns and labels:
[1] = system: Candida albicans; assay: Antifungal activity against Candida albicans Berhaut 62I after 24 hrs; type: functional
Summary of the method: (§1)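 Serial dilutions of each chalcone in meat-pepton broth in tubes; inoculum 10⁵ cells/ml; 37 °C, 24 h. MIC taken as the lowest dilution with no visible growth against inoculated drug-free broth. Tubes without visible growth streaked onto meat-pepton agar, 37 °C, 24 h, and checked for growth.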

[2] = system: Candida albicans; assay: Growth inhibition of Candida albicans Berhaut 62I by agar cup method; type: functional
Summary of the method: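 Each well received 100 µl of sample dissolved in 96% EtOH. Pre-diffusion at 4 °C for 2 h, then 37 °C for 48 h. Read-out was inhibitory zone diameter, with ≥15 mm initially counted as active. Pure solvent served as control.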

[3] = system: Candida albicans; assay: Antifungal activity against Candida albicans Berhaut 62I in meat-pepton broth; type: functional; summary of the method: as §1
[4] = system: Candida albicans; assay: Antifungal activity against Candida albicans Berhaut 62I at 2000 ug/ml; type: functional, organism-based
[5] = Candida albicans, Berhaut 62I, read-out: MIC

Row | SMILES | MIC [1] | inhibition zone (IZ) [2] | MIC [3, 5] | Activity [4] | MIC [3]
1 | O=C(/C=C/c1ccccc1)c1ccc(Cl)cc1 | 500 µg/mL (≈ 2060 µM) | 0 mm | 500 µg/mL (≈ 2060 µM) |  | 
2 | COc1cc(C(=O)/C=C/c2ccc(N(C)C)cc2)cc(OC)c1OC | 500 µg/mL (≈ 1460 µM) | 0 mm | 500 µg/mL (≈ 1460 µM) |  | 
3 | O=C(/C=C/c1ccc(O)c(O)c1)c1ccc(Cl)cc1 | 62.5 µg/mL (≈ 228 µM) | 14 mm | 62.5 µg/mL (≈ 228 µM) |  | 
4 | N#Cc1ccc(/C=C/C(=O)c2ccc(Cl)cc2)cc1 | 250 µg/mL (≈ 934 µM) | 23 mm | 250 µg/mL (≈ 934 µM) |  | 
5 | N#Cc1ccc(/C=C/C(=O)c2ccccc2)cc1 | 250 µg/mL (≈ 1070 µM) | 17 mm | 250 µg/mL (≈ 1070 µM) |  | 
6 | O=C(/C=C/c1ccc(Cl)cc1)c1ccccc1 [4-CHLORO CHALCONE] | 500 µg/mL (≈ 2060 µM) | 0 mm | 500 µg/mL (≈ 2060 µM) |  | 
7 | COc1cc(/C=C/C(=O)c2ccc(Cl)cc2)cc(OC)c1OC | 500 µg/mL (≈ 1500 µM) | 0 mm | 62.5 µg/mL (≈ 188 µM) |  | 
8 | O=C(/C=C/c1ccc2c(c1)OCO2)c1ccccc1 |  |  | 62.5 µg/mL (≈ 248 µM) |  | 
9 | COc1cc(C(=O)/C=C/c2ccc(NC(C)=O)cc2)cc(OC)c1OC | 500 µg/mL (≈ 1410 µM) | 0 mm | 500 µg/mL (≈ 1410 µM) |  | 
10 | O=C(/C=C/c1ccc(O)c(O)c1)c1ccccc1 | 62.5 µg/mL (≈ 260 µM) | 15 mm | 62.5 µg/mL (≈ 260 µM) |  | 
11 | O=C(/C=C/C=C/c1ccccc1)c1ccccc1 |  |  |  | inactive | 
12 | COc1ccc(/C=C/C(=O)c2cc(OC)c(OC)c(OC)c2)cc1 | 500 µg/mL (≈ 1520 µM) | 0 mm | 500 µg/mL (≈ 1520 µM) |  | 
13 | COc1ccc(/C=C/C(=O)c2ccccc2)cc1 [4-METHOXY CHALCONE] | 500 µg/mL (≈ 2100 µM) | 0 mm | 500 µg/mL (≈ 2100 µM) |  | 
14 | O=C(/C=C/c1ccc([N+](=O)[O-])cc1)c1ccccc1 | 250 µg/mL (≈ 987 µM) | 17 mm | 250 µg/mL (≈ 987 µM) |  | 
15 | Cc1ccc(/C=C/C(=O)c2ccccc2)cc1 | 500 µg/mL (≈ 2250 µM) | 0 mm | 500 µg/mL (≈ 2250 µM) |  | 
16 | COc1cc(/C=C/C(=O)c2ccc(Cl)cc2)ccc1O | 250 µg/mL (≈ 866 µM) | 19 mm | 62.5 µg/mL (≈ 216 µM) |  | 
17 | COc1cccc(/C=C/C(=O)c2cc(OC)c(OC)c(OC)c2)c1 |  |  | 62.5 µg/mL (≈ 190 µM) |  | 
18 | CN(C)c1ccc(/C=C/C(=O)c2ccccc2)cc1 | 500 µg/mL (≈ 1990 µM) | 0 mm | 500 µg/mL (≈ 1990 µM) |  | 
19 | COc1cc(C(=O)/C=C/c2ccc(Cl)cc2)cc(OC)c1OC | 500 µg/mL (≈ 1500 µM) | 0 mm | 500 µg/mL (≈ 1500 µM) |  | 
20 | Cc1ccc(/C=C/C(=O)c2ccc(Cl)cc2)cc1 | 500 µg/mL (≈ 1950 µM) | 0 mm | 500 µg/mL (≈ 1950 µM) |  | 
21 | O=C(/C=C/c1cccc(O)c1)c1ccc(Cl)cc1 | 125 µg/mL (≈ 483 µM) | 20 mm | 125 µg/mL (≈ 483 µM) |  | 
22 | O=C(/C=C/c1ccc(Cl)cc1)c1ccc(Cl)cc1 [4',4-DICHLOROCHALCONE] | 500 µg/mL (≈ 1800 µM) | 0 mm | 500 µg/mL (≈ 1800 µM) |  | 
23 | COc1cc(C(=O)/C=C/c2ccc(C)cc2)cc(OC)c1OC | 500 µg/mL (≈ 1600 µM) | 0 mm | 500 µg/mL (≈ 1600 µM) |  | 

Row | SMILES | MIC [1] | inhibition zone (IZ) [2] | MIC [3, 5] | Activity [4] | MIC [3]
24 | COc1ccc(/C=C/C(=O)c2ccc(Cl)cc2)cc1O | 500 µg/mL (≈ 1730 µM) | 0 mm | 500 µg/mL (≈ 1730 µM) |  | 
25 | O=C(/C=C/c1ccc(O)cc1)c1ccccc1 [4-HYDROXYCHALCONE] | 62.5 µg/mL (≈ 279 µM) | 15 mm | 62.5 µg/mL (≈ 279 µM) |  | 
26 | COc1cccc(/C=C/C(=O)c2ccc(Cl)cc2)c1 | 500 µg/mL (≈ 1830 µM) | 15 mm | 62.5 µg/mL (≈ 229 µM) |  | 
27 | COc1cccc(/C=C/C(=O)c2ccc(Cl)cc2)c1O | 500 µg/mL (≈ 1730 µM) | 0 mm | 500 µg/mL (≈ 1730 µM) |  | 
28 | COc1cc(C(=O)/C=C/c2ccc(C#N)cc2)cc(OC)c1OC | 500 µg/mL (≈ 1550 µM) | 0 mm | 500 µg/mL (≈ 1550 µM) |  | 
29 | O=C(/C=C/C=C/c1ccccc1)/C=C/C=C/c1ccccc1 |  |  |  | inactive | 
30 | O=C(/C=C/c1ccc([N+](=O)[O-])cc1)c1ccc(Cl)cc1 | 250 µg/mL (≈ 869 µM) | 15 mm | 250 µg/mL (≈ 869 µM) |  | 
31 | CC(=O)Nc1ccc(/C=C/C(=O)c2ccc(Cl)cc2)cc1 | 500 µg/mL (≈ 1670 µM) | 0 mm | 500 µg/mL (≈ 1670 µM) |  | 
32 | O=C(/C=C/c1ccc2c(c1)OCO2)c1ccc(Cl)cc1 | 500 µg/mL (≈ 1740 µM) | 0 mm | 62.5 µg/mL (≈ 218 µM) |  | 
33 | O=C(/C=C/c1ccccc1)c1ccccc1 [CHALCONE] | 125 µg/mL (≈ 600 µM) | 30 mm | 125 µg/mL (≈ 600 µM) |  | 
34 | O=C(/C=C/c1ccccc1)/C=C/c1ccccc1 |  |  |  | inactive | 
35 | COc1ccc(/C=C/C(=O)c2ccc(Cl)cc2)cc1OC | 500 µg/mL (≈ 1650 µM) | 0 mm | 62.5 µg/mL (≈ 206 µM) |  | 62.5 µg/mL (≈ 206 µM)
36 | CC(=O)Nc1ccc(/C=C/C(=O)c2ccccc2)cc1 | 500 µg/mL (≈ 1880 µM) | 0 mm | 500 µg/mL (≈ 1880 µM) |  | 
37 | O=C(/C=C/c1ccc(O)cc1)c1ccc(Cl)cc1 | 62.5 µg/mL (≈ 242 µM) | 21 mm | 62.5 µg/mL (≈ 242 µM) |  | 
38 | O=C(/C=C/c1ccccc1O)c1ccc(Cl)cc1 | 62.5 µg/mL (≈ 242 µM) | 16 mm | 62.5 µg/mL (≈ 242 µM) |  | 
39 | CN(C)c1ccc(/C=C/C(=O)c2ccc(Cl)cc2)cc1 | 500 µg/mL (≈ 1750 µM) | 0 mm | 500 µg/mL (≈ 1750 µM) |  | 
40 | COc1cc(/C=C/C(=O)c2ccc(Cl)cc2)cc(OC)c1O | 125 µg/mL (≈ 392 µM) | 15 mm | 62.5 µg/mL (≈ 196 µM) |  | 
41 | O=C(/C=C/c1cccc(O)c1)c1ccccc1 [3-HYDROXY CHALCONE] | 250 µg/mL (≈ 1110 µM) | 17 mm | 250 µg/mL (≈ 1110 µM) |  | 
42 | COc1ccc(/C=C/C(=O)c2ccccc2)cc1O | 500 µg/mL (≈ 1970 µM) | 0 mm | 500 µg/mL (≈ 1970 µM) |  | 
43 | O=C(/C=C/c1ccccc1O)c1ccccc1 | 31.2 µg/mL (≈ 139 µM) | 21 mm | 31.2 µg/mL (≈ 139 µM) |  | 
44 | COc1cc(C(=O)/C=C/c2ccccc2)cc(OC)c1OC | 500 µg/mL (≈ 1680 µM) | 0 mm | 500 µg/mL (≈ 1680 µM) |  | 
45 | COc1cccc(/C=C/C(=O)c2ccccc2)c1O | 62.5 µg/mL (≈ 246 µM) | 12 mm | 62.5 µg/mL (≈ 246 µM) |  | 
46 | COc1ccc(/C=C/C(=O)c2ccc(Cl)cc2)cc1 | 500 µg/mL (≈ 1830 µM) | 0 mm | 500 µg/mL (≈ 1830 µM) |  | 
